Test results from ChEMBL document CHEMBL4665790, “Photohormones Enable Optical Control of the Peroxisome Proliferator-Activated Receptor γ (PPARγ)” (J Med Chem, 2020).
The source made the active and inactive calls. No cut-off for these calls is given here.

Legend:
[1] = biological target: T1, Peroxisome proliferator-activated receptor gamma (Homo sapiens, UniProt P37231); assay: Agonist activity at PPARgamma (unknown origin) expressed in HEK293T cells incubated for 14 to 16 hrs under irradiation by hybrid Gal4 reporter gene assay; format: cell-based
T1 sequence (P37231 whole entry): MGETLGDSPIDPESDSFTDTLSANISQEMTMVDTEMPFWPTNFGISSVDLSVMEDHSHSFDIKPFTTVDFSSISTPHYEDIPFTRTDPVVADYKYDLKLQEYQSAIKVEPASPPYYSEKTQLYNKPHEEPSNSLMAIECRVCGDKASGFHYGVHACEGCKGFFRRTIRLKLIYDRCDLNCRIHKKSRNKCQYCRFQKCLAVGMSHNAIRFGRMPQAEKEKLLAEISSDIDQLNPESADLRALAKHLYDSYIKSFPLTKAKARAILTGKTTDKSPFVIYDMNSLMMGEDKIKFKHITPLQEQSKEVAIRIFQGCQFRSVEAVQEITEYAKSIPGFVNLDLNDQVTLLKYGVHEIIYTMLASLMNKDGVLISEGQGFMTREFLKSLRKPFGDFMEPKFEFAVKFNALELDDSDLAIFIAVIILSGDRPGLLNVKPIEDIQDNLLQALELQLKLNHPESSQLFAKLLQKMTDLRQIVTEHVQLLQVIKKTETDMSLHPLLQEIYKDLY

[2] = biological target: T2, Peroxisome proliferator-activated receptor gamma (Homo sapiens) (UniProt P37231); assay: Agonist activity at PPARgamma (unknown origin) expressed in HEK293T cells at 10 uM incubated for 14 to 16 hrs under irradiation by hybrid Gal4 reporter gene assay; format: cell-based; details: time hrs 14-16
T2 sequence (whole entry): T1 sequence (P37231 whole entry)
Outline: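 Gal4 hybrid reporter: HEK293T cells transiently co-transfected with Gal4–human PPARγ hinge+LBD fusion, Gal4-responsive firefly luciferase reporter and Renilla normalisation plasmid. Compound added 5 h post-transfection in Opti-MEM, 0.1% DMSO final; 14–16 h incubation. Dual-Glo read-out, firefly/Renilla ratio, fold over DMSO control. Technical duplicates, at least two independent repeats.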

[3] = biological target: T3, Peroxisome proliferator-activated receptor alpha (Homo sapiens) (UniProt Q07869); assay: Agonist activity at PPARalpha (unknown origin) expressed in HEK293T cells at 10 uM incubated for 14 to 16 hrs under irradiation by hybrid Gal4 reporter gene assay; format: cell-based; details: time hrs 14-16
T3 sequence (whole entry): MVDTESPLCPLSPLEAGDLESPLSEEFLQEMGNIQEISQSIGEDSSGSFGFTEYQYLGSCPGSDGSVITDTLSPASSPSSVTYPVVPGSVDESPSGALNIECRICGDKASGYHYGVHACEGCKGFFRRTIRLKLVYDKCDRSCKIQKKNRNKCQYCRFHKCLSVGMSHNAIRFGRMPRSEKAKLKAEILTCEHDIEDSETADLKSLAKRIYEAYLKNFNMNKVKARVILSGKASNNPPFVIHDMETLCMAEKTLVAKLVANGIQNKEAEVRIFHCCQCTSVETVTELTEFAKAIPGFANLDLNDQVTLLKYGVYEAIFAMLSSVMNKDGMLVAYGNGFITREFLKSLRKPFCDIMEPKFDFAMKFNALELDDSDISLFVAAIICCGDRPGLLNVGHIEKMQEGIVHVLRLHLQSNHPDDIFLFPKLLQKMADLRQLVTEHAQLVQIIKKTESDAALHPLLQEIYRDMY
Outline: (§1)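 HEK293T cells transfected (Lipofectamine LTX) with Gal4 fusion of human PPARα or PPARδ hinge region + LBD, pFR-Luc reporter and pRL-SV40; compound added in Opti-MEM with 0.1% DMSO 5 h post-transfection, 14–16 h incubation. Dual-Glo luciferase; firefly/Renilla ratio gives RLU, fold activation vs DMSO control. Duplicates, ≥2 independent repeats.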

[4] = biological target: T4, Peroxisome proliferator-activated receptor delta (Homo sapiens) (UniProt Q03181); assay: Agonist activity at PPARdelta (unknown origin) expressed in HEK293T cells at 10 uM incubated for 14 to 16 hrs under irradiation by hybrid Gal4 reporter gene assay; format: cell-based; details: time hrs 14-16; outline: as §1
T4 sequence (whole entry): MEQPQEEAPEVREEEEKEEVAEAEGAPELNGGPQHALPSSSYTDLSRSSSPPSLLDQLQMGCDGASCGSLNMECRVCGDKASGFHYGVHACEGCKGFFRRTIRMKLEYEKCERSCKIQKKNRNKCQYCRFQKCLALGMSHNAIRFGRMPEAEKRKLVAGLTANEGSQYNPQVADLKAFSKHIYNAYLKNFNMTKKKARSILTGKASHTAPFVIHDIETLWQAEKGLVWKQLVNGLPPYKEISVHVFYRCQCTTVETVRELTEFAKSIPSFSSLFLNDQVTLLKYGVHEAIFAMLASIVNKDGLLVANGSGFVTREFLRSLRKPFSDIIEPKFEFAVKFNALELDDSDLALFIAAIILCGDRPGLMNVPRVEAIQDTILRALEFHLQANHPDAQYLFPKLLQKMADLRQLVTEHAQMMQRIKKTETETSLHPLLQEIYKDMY

[5] = biological target: T2, Peroxisome proliferator-activated receptor gamma (Homo sapiens); assay: Agonist activity at PPARy in human HepG2 cells transfected with human PPRE incubated for 14 to 16 hrs using pre-irradiated compound by firefly luciferase reporter gene assay relative to control; format: cell-based; details: filed as agonist, time hrs 14-16
Outline: (§2)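 HepG2 cells on collagen-coated wells, transfected (Lipofectamine 3000) with PPRE1-pGL3 (human full-length PPRE driving firefly luciferase) plus pRL-SV40; endogenous PPARγ/RXR, no overexpression. Compound in Opti-MEM, 0.1% DMSO, 14–16 h; cis state held by 75 ms 370 nm pulses every 15 s. Firefly/Renilla normalised, fold activation over DMSO control; rosiglitazone reference.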

[6] = biological target: T1, Peroxisome proliferator-activated receptor gamma; assay: Agonist activity at PPARy in human HepG2 cells transfected with human PPRE incubated for 14 to 16 hrs using pre-irradiated compound by firefly luciferase reporter gene assay; format: cell-based; outline: as §2
[7] = biological target: T1, Peroxisome proliferator-activated receptor gamma; assay: (§3) Binding affinity to recombinant PPARy LBD (unknown origin) expressed in Escherichia coli BL21 DE3 using pre-irradiated compound by ITC assay
Outline: (§4)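 ITC at 25 °C: 300 µM compound, pre-irradiated 5 min at 365 nm, titrated into 64 µM His-tag-cleaved PPARγ LBD (aa 234–505, E. coli BL21 DE3 with GroEL/ES, IMAC plus gel filtration) in 25 mM HEPES pH 7.5, 150 mM KF, 5 mM DTT, 10% glycerol, 1% DMSO. 31 injections (1.0 then 2.5 µL), 300 s apart, 75 rpm; buffer control.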

[8] = biological target: T2, Peroxisome proliferator-activated receptor gamma (Homo sapiens); assay: Agonist activity at PPARy in human HepG2 cells transfected with human PPRE at 10 uM incubated for 14 to 16 hrs using pre-irradiated compound by firefly luciferase reporter gene assay; format: cell-based; details: filed as agonist, time hrs 14-16; outline: as §2
[9] = biological target: T2, Peroxisome proliferator-activated receptor gamma (Homo sapiens); assay: as §3; outline: as §4

SMILES	EC50 [1] [µM]	Activity [4]	other results
O=C1NC(=O)C(Cc2ccc(/N=N/c3ccc(C(F)(F)F)cc3)cc2)S1 (centres undefined)	2.2		
O=C1NC(=O)C(Cc2ccc(/N=N\c3ccc(C(F)(F)F)cc3)cc2)S1 (centres undefined)	6.5		
O=C1NC(=S)NC(=O)C1=Cc1ccc(/N=N/c2ccccc2)cc1		inactive	Activity [2]: inactive; Activity [3]: inactive
O=C1NC(=O)C(Cc2ccc(/N=N\c3ccccc3)cc2)S1 (centres undefined)	6.3		
O=C1NC(=O)C(Cc2ccc(/N=N\c3ccc(Cl)cc3)cc2)S1 (centres undefined)	7		
O=C1NC(=O)C(Cc2ccc(/N=N/c3ccccc3)cc2)S1 (centres undefined)	2.2	inactive	
O=C(c1ccccc1)c1ccccc1N[C@@H](Cc1ccc(/N=N/c2ccccc2)cc1)C(=O)O		inactive	Activity [3]: inactive
Cc1ccccc1-c1ccc(/N=N\c2ccc(CC3SC(=O)NC3=O)cc2)cc1 (centres undefined)	6.4		fold change (FC) [5]: 2.4; EC50 [6]: 0.9 µM; Kd [7]: 9.3 µM
O=C1NC(=O)C(Cc2ccc(/N=N/c3ccc(Cl)cc3)cc2)S1 (centres undefined)	2.9		
Cc1ccccc1-c1ccc(/N=N/c2ccc(CC3SC(=O)NC3=O)cc2)cc1 (centres undefined)	2.8		Activity [8]: Active; Activity [9]: inactive
